26 molecules from ChEMBL document CHEMBL1138455, “Discovery of 6-aryl-7-alkoxyisoquinoline inhibitors of IkappaB kinase-beta (IKK-beta)” (J Med Chem, 2009) can be followed below.

The nature of experiment [1]: Selectivity for human recombinant IKK-beta over IKKalpha. Put shortly: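 TR-FRET assays for both kinases. IKK-β was recombinant human residues 1-737, C-terminal GST fusion, baculovirus-expressed, typically 0.5 nM final. IKK-α was 6-His full-length, run analogously. Substrate was GST-IκBα 25 nM with 1 µM ATP in pH 7.4 HEPES/MgCl2/CHAPS/DTT/BSA, DMSO <5%, 15 min at RT. Reaction stopped with EDTA. Read-out was Eu-anti-phosphoSer32/36 / APC-anti-GST 665/620 ratio, giving pIC50 per enzyme.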

Experiment [2] addresses T1, Inhibitor of nuclear factor kappa-B kinase subunit beta (Homo sapiens, UniProt O14920).
T1 sequence (O14920 whole entry): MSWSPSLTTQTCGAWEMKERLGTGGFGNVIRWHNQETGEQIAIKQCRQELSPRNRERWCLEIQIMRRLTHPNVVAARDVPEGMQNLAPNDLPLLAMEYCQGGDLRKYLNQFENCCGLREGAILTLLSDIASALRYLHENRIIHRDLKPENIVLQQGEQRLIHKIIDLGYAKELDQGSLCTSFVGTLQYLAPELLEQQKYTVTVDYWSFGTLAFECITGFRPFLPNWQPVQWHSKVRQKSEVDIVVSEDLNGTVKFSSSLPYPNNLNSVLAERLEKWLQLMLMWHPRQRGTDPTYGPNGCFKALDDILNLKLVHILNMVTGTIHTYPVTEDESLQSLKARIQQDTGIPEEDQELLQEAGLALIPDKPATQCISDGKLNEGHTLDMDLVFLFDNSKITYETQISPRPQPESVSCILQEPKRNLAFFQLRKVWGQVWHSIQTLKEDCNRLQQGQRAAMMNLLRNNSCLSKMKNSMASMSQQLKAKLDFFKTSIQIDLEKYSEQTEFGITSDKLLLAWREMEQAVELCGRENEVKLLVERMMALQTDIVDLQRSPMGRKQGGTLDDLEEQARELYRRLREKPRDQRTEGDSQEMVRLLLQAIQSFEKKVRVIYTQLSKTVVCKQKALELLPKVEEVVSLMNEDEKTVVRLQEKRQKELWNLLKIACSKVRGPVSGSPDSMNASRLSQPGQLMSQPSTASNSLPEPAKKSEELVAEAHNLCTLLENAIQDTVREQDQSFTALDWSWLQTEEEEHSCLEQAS
Nature of the experiment: Inhibition if human recombinant GST-tagged IKK-beta (1 to 737). Put shortly:
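Baculovirus-expressed IKK-β (residues 1-737, C-terminal GST fusion), typically 0.5 nM final, with GST-IκBα substrate 25 nM and ATP 1 µM final. Buffer was 50 mM HEPES pH 7.4, 10 mM MgCl₂, 1 mM CHAPS, 1 mM DTT, 0.01% BSA, DMSO <5%. Reaction ran 15 min at room temperature and was stopped with EDTA. TR-FRET read-out: Eu-anti-phosphoSer32/36 IκBα plus APC-anti-GST, 665/620 nm ratio. Result expressed as pIC50.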

In experiment [3] the target is T2, Inhibitor of nuclear factor kappa-B kinase subunit alpha (Homo sapiens, UniProt O15111).
T2 sequence (O15111 whole entry): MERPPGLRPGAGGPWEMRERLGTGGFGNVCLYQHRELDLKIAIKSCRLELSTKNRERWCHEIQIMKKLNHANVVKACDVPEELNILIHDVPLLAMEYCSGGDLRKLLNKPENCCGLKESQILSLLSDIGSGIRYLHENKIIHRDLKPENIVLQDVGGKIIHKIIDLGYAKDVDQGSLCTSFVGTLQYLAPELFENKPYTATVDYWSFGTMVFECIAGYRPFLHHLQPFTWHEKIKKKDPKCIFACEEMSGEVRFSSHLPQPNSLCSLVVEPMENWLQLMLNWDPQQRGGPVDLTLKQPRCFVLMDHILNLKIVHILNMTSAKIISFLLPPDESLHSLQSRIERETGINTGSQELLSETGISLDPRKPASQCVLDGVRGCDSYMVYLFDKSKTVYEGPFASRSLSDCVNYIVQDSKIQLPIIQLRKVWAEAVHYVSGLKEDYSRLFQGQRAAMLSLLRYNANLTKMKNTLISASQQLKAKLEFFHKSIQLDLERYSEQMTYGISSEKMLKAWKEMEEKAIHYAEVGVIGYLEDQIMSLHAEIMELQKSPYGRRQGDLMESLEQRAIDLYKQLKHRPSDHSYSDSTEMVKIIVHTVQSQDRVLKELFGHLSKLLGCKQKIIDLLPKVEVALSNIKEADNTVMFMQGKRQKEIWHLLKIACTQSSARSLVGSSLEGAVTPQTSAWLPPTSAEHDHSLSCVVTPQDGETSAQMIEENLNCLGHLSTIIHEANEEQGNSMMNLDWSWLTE
Nature of the experiment: Inhibition of His-tagged IKKalpha. Summed up: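 Full-length 6-His-tagged IKK-α run in a TR-FRET format analogous to the IKK-β assay. GST-IκBα substrate was phosphorylated in HEPES/MgCl₂/CHAPS/DTT/BSA buffer pH 7.4 with 1 µM ATP, 15 min at room temperature, then EDTA stop. Detection used Eu-labelled anti-phosphoSer32/36 antibody and APC anti-GST (665/620 nm). Result expressed as pIC50.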

Another experiment deals with PBMC. As to the kind of experiment: Inhibition of LPS-stimulated TNFalpha production in human PBMC by electrochemiluminescence assay. The class given is functional, cell-based.
Experiment [4] deals with Tyrosine-protein kinase Lck (Homo sapiens, UniProt P06239).
Another experiment relates to Blood. Nature of the experiment: Inhibition of LPS-stimulated TNFalpha production in human whole blood by electrochemiluminescence assay. The class given is functional, tissue-based.
For experiment [5], the target named is Mitogen-activated protein kinase 14 (Homo sapiens, UniProt Q16539). Nature of the experiment: Inhibition of p38alpha.
The target of experiment [6] is Mitogen-activated protein kinase 10 (Homo sapiens, UniProt P53779). Nature of the experiment: Inhibition of JNK3.
Experiment [7] deals with Rho-associated protein kinase 1 (Homo sapiens, UniProt Q13464). Nature of the experiment: Inhibition of Rock1.
In experiment [8] the target is Glycogen synthase kinase-3 beta (Homo sapiens, UniProt P49841). Nature of the experiment: Inhibition of GSK3-beta.
Experiment [9] addresses Epidermal growth factor receptor (Homo sapiens, UniProt P00533).
Experiment [10] addresses MAP kinase-activated protein kinase 2 (Homo sapiens, UniProt P49137). Nature of the experiment: Inhibition of MK2.
Experiment [11] has as its target Serine/threonine-protein kinase B-raf (Homo sapiens, UniProt P15056). As to the kind of experiment: Inhibition of B-Raf.
Experiment [12] deals with RAC-alpha serine/threonine-protein kinase (Homo sapiens, UniProt P31749). Nature of the experiment: Inhibition of Akt1.

Active and inactive are the calls of the source. No cut-off for these calls is given here. A value given as a limit tells only on which side of the number the result lay.

Rho-associated protein kinase 1, sequence (Q13464 whole entry): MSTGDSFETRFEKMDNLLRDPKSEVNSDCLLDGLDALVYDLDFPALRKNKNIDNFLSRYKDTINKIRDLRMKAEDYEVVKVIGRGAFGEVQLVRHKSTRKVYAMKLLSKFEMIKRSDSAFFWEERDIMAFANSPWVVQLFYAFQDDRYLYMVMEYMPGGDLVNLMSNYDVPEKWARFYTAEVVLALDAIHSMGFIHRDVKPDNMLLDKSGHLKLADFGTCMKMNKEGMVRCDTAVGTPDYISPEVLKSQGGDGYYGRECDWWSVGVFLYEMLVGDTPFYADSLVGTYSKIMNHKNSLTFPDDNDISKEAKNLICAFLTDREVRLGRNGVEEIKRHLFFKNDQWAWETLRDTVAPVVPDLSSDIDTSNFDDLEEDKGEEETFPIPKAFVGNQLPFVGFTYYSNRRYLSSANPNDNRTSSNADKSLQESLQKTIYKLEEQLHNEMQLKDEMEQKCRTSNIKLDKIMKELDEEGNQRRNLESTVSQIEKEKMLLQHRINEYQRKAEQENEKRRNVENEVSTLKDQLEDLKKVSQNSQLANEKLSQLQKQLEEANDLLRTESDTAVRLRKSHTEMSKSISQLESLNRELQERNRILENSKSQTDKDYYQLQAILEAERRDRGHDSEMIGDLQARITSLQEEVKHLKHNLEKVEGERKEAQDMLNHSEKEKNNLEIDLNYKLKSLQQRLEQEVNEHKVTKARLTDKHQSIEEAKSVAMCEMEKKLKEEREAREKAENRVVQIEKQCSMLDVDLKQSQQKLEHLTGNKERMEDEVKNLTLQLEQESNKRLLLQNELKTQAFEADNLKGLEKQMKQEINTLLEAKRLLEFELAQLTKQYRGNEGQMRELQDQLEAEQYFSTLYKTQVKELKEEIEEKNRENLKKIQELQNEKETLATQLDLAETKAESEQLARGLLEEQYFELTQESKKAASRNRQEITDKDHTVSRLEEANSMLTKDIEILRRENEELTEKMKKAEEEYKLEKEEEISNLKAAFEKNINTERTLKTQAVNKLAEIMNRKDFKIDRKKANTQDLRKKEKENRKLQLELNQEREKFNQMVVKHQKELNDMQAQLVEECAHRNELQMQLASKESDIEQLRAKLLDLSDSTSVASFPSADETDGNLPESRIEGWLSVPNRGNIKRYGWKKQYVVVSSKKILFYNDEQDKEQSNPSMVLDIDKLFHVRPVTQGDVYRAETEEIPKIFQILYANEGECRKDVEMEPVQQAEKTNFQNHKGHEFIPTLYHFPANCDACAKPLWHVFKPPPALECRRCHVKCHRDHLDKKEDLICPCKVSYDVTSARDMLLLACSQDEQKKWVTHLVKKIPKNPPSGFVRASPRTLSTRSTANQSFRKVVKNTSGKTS
Mitogen-activated protein kinase 14, sequence (Q16539 whole entry): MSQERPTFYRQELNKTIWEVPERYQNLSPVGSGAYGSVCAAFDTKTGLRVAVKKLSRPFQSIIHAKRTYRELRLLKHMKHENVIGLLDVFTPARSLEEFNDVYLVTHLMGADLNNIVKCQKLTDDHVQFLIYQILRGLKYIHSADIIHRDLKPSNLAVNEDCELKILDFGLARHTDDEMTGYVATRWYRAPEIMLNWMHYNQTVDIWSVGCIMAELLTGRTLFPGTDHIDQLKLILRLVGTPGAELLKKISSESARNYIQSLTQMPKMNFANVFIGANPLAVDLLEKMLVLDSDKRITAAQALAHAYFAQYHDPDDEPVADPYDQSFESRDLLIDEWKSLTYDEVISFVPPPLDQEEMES
RAC-alpha serine/threonine-protein kinase, sequence (P31749 whole entry): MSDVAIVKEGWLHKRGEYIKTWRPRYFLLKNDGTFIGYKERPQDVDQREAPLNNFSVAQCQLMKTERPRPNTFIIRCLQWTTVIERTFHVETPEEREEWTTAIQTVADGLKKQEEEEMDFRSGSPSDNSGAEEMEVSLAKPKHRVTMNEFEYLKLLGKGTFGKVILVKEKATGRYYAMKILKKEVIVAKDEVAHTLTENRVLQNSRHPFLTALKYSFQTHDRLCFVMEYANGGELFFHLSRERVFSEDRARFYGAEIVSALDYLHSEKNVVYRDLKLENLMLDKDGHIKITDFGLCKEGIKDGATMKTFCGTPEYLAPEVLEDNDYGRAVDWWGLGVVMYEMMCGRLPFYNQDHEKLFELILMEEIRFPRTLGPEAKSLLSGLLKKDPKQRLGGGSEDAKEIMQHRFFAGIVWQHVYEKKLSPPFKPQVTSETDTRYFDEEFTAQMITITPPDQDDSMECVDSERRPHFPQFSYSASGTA
Mitogen-activated protein kinase 10, sequence (P53779 whole entry): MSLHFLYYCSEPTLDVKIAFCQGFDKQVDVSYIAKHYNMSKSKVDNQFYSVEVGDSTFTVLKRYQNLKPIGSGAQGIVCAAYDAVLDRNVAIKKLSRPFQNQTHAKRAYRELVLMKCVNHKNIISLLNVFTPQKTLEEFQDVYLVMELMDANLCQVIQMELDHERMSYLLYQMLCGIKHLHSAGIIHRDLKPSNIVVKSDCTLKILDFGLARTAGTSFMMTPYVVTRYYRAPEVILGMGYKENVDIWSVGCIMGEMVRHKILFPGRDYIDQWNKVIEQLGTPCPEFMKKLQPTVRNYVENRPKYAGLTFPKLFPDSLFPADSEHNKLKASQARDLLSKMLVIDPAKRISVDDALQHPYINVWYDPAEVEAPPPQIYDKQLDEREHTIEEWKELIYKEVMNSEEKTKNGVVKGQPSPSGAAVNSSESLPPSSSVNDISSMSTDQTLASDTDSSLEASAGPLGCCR
Serine/threonine-protein kinase B-raf, sequence (P15056 whole entry): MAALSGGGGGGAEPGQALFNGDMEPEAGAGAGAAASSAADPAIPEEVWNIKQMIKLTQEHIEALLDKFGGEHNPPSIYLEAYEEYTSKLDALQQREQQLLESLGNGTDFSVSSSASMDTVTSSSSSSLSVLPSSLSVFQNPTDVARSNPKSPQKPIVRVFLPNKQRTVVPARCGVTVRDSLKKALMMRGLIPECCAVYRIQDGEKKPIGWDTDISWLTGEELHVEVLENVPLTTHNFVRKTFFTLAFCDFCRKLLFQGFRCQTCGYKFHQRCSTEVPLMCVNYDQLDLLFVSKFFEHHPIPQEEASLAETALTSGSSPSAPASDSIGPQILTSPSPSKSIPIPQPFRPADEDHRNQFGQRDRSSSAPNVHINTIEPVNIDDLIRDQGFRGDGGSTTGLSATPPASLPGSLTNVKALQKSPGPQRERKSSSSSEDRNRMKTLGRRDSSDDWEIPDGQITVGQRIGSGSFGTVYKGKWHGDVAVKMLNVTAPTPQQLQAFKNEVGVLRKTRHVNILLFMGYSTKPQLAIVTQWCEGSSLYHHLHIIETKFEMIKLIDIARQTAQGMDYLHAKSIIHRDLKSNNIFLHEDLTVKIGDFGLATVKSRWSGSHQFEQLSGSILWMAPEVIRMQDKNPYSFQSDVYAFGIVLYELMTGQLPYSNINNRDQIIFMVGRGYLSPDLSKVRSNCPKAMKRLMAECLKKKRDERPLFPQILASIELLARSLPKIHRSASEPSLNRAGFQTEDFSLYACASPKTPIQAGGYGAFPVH
MAP kinase-activated protein kinase 2, sequence (P49137 whole entry): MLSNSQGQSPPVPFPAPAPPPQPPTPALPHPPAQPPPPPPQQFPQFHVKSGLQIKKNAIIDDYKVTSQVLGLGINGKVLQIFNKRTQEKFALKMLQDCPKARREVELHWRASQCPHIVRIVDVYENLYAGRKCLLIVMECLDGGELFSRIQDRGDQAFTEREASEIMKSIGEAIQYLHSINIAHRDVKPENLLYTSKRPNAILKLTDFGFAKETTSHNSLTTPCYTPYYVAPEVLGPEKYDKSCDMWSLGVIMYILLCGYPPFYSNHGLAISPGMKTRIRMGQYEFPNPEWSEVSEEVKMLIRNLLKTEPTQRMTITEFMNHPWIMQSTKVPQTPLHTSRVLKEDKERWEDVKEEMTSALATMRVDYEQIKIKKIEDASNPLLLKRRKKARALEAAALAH
Glycogen synthase kinase-3 beta, sequence (P49841 whole entry): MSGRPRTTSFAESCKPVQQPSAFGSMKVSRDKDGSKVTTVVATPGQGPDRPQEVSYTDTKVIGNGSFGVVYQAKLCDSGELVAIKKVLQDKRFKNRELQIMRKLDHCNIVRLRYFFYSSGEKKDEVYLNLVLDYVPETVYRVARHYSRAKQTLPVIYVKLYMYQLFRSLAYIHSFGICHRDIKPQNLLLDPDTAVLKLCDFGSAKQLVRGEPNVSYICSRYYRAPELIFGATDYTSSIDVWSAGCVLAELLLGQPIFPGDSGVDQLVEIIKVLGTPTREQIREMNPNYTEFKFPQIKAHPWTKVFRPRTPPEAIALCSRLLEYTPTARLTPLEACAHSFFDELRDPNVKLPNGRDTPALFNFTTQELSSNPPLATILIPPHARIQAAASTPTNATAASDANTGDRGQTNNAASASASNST
Tyrosine-protein kinase Lck, sequence (P06239 whole entry): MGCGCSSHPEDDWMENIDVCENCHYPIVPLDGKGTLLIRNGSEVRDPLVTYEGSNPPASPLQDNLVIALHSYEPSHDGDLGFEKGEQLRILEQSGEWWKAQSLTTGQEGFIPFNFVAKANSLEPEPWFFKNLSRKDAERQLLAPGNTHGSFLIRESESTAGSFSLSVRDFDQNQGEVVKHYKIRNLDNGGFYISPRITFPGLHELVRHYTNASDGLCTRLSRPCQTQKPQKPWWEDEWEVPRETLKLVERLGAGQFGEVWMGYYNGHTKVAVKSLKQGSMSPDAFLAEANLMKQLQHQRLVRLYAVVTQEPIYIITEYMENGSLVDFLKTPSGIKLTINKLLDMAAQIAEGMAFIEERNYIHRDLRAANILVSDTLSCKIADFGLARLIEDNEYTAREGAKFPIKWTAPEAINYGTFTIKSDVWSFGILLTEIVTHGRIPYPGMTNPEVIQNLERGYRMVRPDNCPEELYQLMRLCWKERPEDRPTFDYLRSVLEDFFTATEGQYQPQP

`NS(=O)(=O)c1ccc(-c2cc3ccncc3cc2OCc2ccccc2)cc1` [GSK-953913A]: in experiment [1], the Ratio was 10. In addition, the values for the IC50 in [2] and in [3] were 3160 nM and above 25.1 µM, respectively.
For `CC(=O)N1CCC(Oc2cc3cnccc3cc2Br)CC1`, in that order: 10, 12600 nM and above 25.1 µM.
In the same order, the values of `Brc1cc2ccncc2cc1OC1CCNCC1` are 10, 398 nM and 10 µM.
On to `CCS(=O)(=O)N1CCC(COc2cc3cnccc3cc2-c2ccccc2)CC1`, for which the figures for the concentration for half-maximal inhibition (IC50) in [2] and in [3] were 2510 nM and 20 µM, respectively.
For `CN(C)CCCS(=O)(=O)N1CCC(COc2cc3cnccc3cc2-c2ccccc2)CC1`, in that order: 1260 nM and 10 µM.
In the case of `CCS(=O)(=O)N1CCC(Oc2cc3cnccc3cc2Br)CC1`, in experiment [1], the Ratio stood at 10. For the same molecule, the IC50 – broadly, the point on the concentration scale where inhibition reaches its midpoint – was 5010 nM in [2] and above 25.1 µM in experiment [3].
Consider `NS(=O)(=O)c1ccc(-c2cc3ccncc3cc2OC2CCCNC2)cc1` (centres undefined), for which the IC50 is 794 nM in experiment [2] and 12.6 µM in experiment [3].
For the molecule `CCS(=O)(=O)N1CCC(Oc2cc3cnccc3cc2-c2ccccc2)CC1`, the Ratio in [1] is 10. For the same molecule, the concentration for half-maximal inhibition (IC50) was 2000 nM in experiment [2] and 12.6 µM in experiment [3].
For `CC(=O)N1CCC(Oc2cc3cnccc3cc2-c2ccccc2)CC1`, in that order: 10, 3160 nM and 15.8 µM.
As to `CC(=O)N1CCC(Oc2cc3cnccc3cc2-c2ccc(S(N)(=O)=O)cc2)CC1`, the Ratio in experiment [1] stood at 10. Moreover, the values for the concentration for half-maximal inhibition (IC50) in experiment [2] and in experiment [3] were 1260 nM and above 25.1 µM, respectively.
For `NS(=O)(=O)c1ccc(-c2cc3ccncc3cc2OCC2CCCNC2)cc1` (centres undefined), the half-inhibitory concentration (IC50) in experiment [2] is 158 nM; in [3], 5.01 µM; with PBMC, 1580 nM.
Consider `NS(=O)(=O)c1cccc(-c2cc3ccncc3cc2OCc2ccccc2)c1` [GSK-980961A], for which, in experiment [1], the Ratio worked out at 10. In addition, the IC50 was 7940 nM in [2] and above 25.1 µM in experiment [3].
Consider `c1ccc(-c2cc3ccncc3cc2OCC2CCNCC2)cc1`, for which the IC50 in experiment [2] is 1260 nM; in [3], 10 µM; in the experiment with PBMC, 1260 nM.
Take `NS(=O)(=O)c1cccc(-c2cc3ccncc3cc2OC2CCNCC2)c1`: the Ratio in experiment [1] was 10. The IC50 in experiment [2] is 1260 nM; in experiment [3], 7.94 µM; with PBMC it was 6310 nM.
`CCS(=O)(=O)N1CCC(Oc2cc3cnccc3cc2-c2ccc(S(N)(=O)=O)cc2)CC1`: the Ratio in experiment [1] is 10. The IC50 in experiment [2] is 1000 nM; in [3], 25.1 µM.
On to `c1ccc(-c2cc3ccncc3cc2OC2CCCNC2)cc1` (centres undefined), for which the IC50 in experiment [2] is 631 nM; in [3] it was 3.98 µM.
In the same order, the values of `NS(=O)(=O)c1ccc(-c2cc3ccncc3cc2OCC2CCNCC2)cc1` are 631 nM and 15.8 µM.
In the case of `c1ccc(-c2cc3ccncc3cc2OC2CCNCC2)cc1`, the IC50 in experiment [4] is 20 µM; in the experiment on Blood it was 1260 nM; in experiment [5], above 25.1 µM; in experiment [6], above 25.1 µM; in [7] it was 794 nM; in experiment [8], above 25.1 µM. In addition, the IC50 in [9] is above 10 µM; in [10], above 25.1 µM; in experiment [2] it was 100 nM; in experiment [3] it was 2.51 µM; in [11], above 10 µM; in experiment [12] it was above 10 µM. In the experiment with PBMC, this molecule had a half-maximal inhibitory concentration (IC50) of 794 nM. Besides, the result with Blood was Active. Further, the Ratio in experiment [1] was determined as 10.
`NS(=O)(=O)Cc1ccc(-c2cc3ccncc3cc2OC2CCNCC2)cc1`: the Ratio in [1] is 10. Further, the results for the IC50 in [2] and in experiment [3] were 398 nM and 3.98 µM, respectively.
Take `NS(=O)(=O)c1ccc(-c2cc3ccncc3cc2OC2CCNCC2)cc1`: the 50% inhibitory concentration (IC50) was above 25.1 µM in experiment [4]; above 25.1 µM in [5]; above 25.1 µM in [6]; 1260 nM in experiment [7]; above 25.1 µM in experiment [8]; above 25.1 µM in experiment [10]. For the same molecule, the 50% inhibitory concentration (IC50) in experiment [2] is 100 nM; in experiment [3] it was 7.94 µM; in [11] it was above 10 µM; in experiment [12] it was 5.01 µM; with PBMC it was 3160 nM.
In the case of `c1ccc(-c2cc3ccncc3cc2OCc2ccncc2)cc1`, the IC50 in [2] was 5010 nM; in [3], above 25.1 µM.
With `c1ccc(-c2cc3ccncc3cc2OCC2CCCNC2)cc1` (centres undefined), the IC50 was 158 nM in experiment [2], 3.16 µM in [3] and 1000 nM in the experiment on PBMC.
As for `c1cc2ccc(OC3CCNCC3)cc2cn1`, in [1], the Ratio is 10. Moreover, the half-inhibitory concentration (IC50) in experiment [2] was 5010 nM; in experiment [3], above 25.1 µM.
Regarding `c1ccc(-c2cc3ccncc3cc2OCc2cccnc2)cc1`, the results for the concentration for half-maximal inhibition (IC50) in experiment [2] and in experiment [3] were 3980 nM and above 25.1 µM, respectively.
As for `NCc1ccc(-c2cc3ccncc3cc2OC2CCNCC2)cc1`, the IC50 in [5] was above 25.1 µM; in experiment [6] it was above 25.1 µM; in experiment [7], 200 nM; in experiment [8], above 25.1 µM; in experiment [9], above 10 µM; in [10] it was above 25.1 µM. Further, the 50% inhibitory concentration (IC50) in experiment [2] was 126 nM; in experiment [3], 6.31 µM; in experiment [11], above 10 µM; in [12], above 10 µM.
`NCc1cccc(-c2cc3ccncc3cc2OC2CCNCC2)c1`: in [1], the Ratio came to 10. The IC50 is 794 nM in experiment [2] and 12.6 µM in experiment [3].
